Experimental data reported in ChEMBL document CHEMBL1156307 (J Med Chem, 2010).

Legend:
Histone deacetylase 1 = Histone deacetylase 1 (Homo sapiens, UniProt Q13547); assay: Inhibition of FLAG-tagged HDAC1 expressed in HEK293 cells by fluorescent assay; format: cell-based
HCT-116 = assay: Antiproliferative activity against human HCT116 cells by MTS assay; format: functional, cell-based
Outline: (§1)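 Monolayer proliferation assay. Cells were seeded at 5000-10000 per well and exposed to eight serial compound dilutions for 72 h. Viability was read by CellTiter-Glo or MTS per the kit protocol, and IC50 was taken from growth curves. Each determination averaged triplicate concentration-inhibition curves. Values are the mean ± standard deviation of two separate determinations.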

[1] = Antiproliferative activity against human H1299 cells by MTS assay; format: functional, cell-based; conditions: NCI-H1299; outline: as §1
[2] = molecular target: Voltage-gated inwardly rectifying potassium channel KCNH2 (Homo sapiens, UniProt Q12809); assay: Inhibition of human ERG expressed in CHO cells by automated patch clamp electrophysiology assay
[3] = Association constant, pKa at pH 2 to 12; format: physicochemical
Histone deacetylase 2 = Histone deacetylase 2 (Homo sapiens, UniProt Q92769); assay: Inhibition of HDAC2 expressed in baculovirus system by fluorescent assay
Histone deacetylase 3 = Histone deacetylase 3 (Homo sapiens, UniProt O15379); assay: Inhibition of FLAG-tagged HDAC3 expressed in HEK293 cells by fluorescent assay; format: cell-based
Outline: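 HDAC3 immunopurified from 293 cells stably expressing FLAG-tagged enzyme. Substrate bis-Boc-(Ac)Lys-rhodamine 110; its deacetylation releases a fluorophore, read on a fluorometric plate reader.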

Histone deacetylase 4 = Histone deacetylase 4 (Homo sapiens, UniProt P56524); assay: Inhibition of HDAC4 expressed in baculovirus system by fluorescent assay
Outline: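 HDAC4 purified from a baculovirus expression system. Substrate bis-Boc-(Ac)Lys-rhodamine 110; its deacetylation generates a fluorophore, read on a fluorometric plate reader.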

[4] = molecular target: T1, Protein deacetylase HDAC6 (Homo sapiens, UniProt Q9UBN7); assay: Inhibition of FLAG-tagged HDAC6 expressed in HEK293 cells by fluorescent assay; format: cell-based
T1 sequence (Q9UBN7 whole entry): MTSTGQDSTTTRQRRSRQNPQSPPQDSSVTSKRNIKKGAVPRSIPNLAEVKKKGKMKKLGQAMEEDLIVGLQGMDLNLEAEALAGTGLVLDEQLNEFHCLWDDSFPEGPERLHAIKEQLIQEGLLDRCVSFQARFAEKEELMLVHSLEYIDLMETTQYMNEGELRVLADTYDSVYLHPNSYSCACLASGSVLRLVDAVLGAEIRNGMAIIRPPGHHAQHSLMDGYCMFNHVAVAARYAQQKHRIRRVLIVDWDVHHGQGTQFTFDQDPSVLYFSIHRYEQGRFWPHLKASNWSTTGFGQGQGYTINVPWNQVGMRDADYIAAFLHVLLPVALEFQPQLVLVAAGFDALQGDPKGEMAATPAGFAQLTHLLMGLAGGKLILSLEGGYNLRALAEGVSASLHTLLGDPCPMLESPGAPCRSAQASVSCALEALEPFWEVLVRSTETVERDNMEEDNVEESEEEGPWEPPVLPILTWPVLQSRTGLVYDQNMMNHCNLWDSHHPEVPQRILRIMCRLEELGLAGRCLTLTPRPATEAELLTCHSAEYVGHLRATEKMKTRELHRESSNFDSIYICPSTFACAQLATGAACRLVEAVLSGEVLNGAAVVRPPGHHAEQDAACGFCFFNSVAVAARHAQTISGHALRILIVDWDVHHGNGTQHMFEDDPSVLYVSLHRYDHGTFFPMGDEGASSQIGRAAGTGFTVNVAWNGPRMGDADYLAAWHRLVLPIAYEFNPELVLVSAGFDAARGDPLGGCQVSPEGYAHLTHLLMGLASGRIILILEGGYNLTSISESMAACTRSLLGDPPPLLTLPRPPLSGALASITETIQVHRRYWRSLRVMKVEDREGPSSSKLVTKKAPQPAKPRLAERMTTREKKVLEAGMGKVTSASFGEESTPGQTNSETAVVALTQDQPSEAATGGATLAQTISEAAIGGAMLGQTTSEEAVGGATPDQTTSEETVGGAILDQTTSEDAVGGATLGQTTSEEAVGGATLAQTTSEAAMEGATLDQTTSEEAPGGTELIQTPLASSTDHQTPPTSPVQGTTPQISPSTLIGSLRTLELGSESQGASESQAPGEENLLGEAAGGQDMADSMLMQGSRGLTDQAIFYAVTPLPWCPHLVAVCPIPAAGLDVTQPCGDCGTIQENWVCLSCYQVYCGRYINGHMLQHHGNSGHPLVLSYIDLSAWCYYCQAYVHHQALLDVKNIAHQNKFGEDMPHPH
Outline: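 HDAC6 immunopurified from 293 cells stably expressing the FLAG-tagged isoform. Deacetylation of the bis-Boc-(Ac)Lys-rhodamine 110 substrate releases a fluorophore, read on a fluorometric plate reader.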

Histone deacetylase 8 = molecular target: T2, Histone deacetylase 8 (Homo sapiens, UniProt Q9BY41); assay: Inhibition of HDAC8 expressed in baculovirus system by fluorescent assay
T2 sequence (Q9BY41 whole entry): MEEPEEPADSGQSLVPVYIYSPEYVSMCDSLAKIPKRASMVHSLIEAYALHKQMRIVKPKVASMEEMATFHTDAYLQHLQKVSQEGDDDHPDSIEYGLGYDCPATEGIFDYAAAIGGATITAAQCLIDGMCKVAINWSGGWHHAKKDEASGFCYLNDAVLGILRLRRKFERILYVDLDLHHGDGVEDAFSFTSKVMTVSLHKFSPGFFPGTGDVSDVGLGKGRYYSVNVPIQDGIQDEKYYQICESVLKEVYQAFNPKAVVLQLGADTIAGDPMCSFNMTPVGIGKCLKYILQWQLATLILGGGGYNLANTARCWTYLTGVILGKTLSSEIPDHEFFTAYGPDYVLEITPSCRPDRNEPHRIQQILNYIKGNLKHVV

Chain of Voltage-gated inwardly rectifying potassium channel KCNH2 (Q12809 whole entry): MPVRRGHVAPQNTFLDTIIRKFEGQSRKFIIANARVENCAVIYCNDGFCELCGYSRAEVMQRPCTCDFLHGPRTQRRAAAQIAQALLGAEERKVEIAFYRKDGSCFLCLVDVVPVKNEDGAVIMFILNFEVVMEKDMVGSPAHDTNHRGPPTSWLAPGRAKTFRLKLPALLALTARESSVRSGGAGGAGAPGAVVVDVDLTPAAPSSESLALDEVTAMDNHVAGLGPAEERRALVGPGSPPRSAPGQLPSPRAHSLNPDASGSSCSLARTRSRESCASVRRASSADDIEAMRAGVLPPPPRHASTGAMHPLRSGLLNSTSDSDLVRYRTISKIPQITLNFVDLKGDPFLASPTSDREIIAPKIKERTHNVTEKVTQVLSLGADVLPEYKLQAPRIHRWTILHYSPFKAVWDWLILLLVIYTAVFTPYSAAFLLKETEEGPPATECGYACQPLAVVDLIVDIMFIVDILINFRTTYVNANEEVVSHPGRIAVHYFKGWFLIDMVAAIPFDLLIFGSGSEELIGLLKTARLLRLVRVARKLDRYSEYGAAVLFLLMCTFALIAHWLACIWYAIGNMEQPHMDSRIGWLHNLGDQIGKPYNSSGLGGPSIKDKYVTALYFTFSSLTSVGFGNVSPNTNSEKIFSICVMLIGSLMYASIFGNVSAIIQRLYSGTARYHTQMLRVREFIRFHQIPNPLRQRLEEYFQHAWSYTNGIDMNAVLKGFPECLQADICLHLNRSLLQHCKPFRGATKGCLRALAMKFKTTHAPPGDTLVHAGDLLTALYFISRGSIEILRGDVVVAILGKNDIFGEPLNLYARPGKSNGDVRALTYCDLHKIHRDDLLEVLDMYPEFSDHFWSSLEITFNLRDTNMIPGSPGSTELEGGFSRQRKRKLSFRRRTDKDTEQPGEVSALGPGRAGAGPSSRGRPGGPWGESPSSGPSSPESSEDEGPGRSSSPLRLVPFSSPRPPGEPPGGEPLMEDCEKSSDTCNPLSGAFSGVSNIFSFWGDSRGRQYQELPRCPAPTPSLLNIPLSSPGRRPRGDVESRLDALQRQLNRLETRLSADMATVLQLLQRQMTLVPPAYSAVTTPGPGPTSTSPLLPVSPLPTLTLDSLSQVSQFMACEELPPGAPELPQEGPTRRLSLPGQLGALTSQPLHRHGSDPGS
Chain of Histone deacetylase 1 (Q13547 whole entry): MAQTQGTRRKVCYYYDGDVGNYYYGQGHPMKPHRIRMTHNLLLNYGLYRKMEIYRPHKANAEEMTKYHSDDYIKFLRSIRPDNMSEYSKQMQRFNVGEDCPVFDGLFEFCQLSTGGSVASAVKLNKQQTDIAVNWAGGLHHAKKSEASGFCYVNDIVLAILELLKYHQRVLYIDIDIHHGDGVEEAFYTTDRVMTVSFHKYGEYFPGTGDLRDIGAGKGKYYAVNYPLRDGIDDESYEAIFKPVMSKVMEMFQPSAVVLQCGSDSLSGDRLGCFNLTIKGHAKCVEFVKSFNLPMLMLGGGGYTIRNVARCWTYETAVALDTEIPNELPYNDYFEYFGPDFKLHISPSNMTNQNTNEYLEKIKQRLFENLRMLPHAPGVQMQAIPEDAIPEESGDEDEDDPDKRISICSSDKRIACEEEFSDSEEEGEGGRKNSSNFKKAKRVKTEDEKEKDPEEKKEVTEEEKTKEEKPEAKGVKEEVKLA
Chain of Histone deacetylase 4 (P56524 whole entry): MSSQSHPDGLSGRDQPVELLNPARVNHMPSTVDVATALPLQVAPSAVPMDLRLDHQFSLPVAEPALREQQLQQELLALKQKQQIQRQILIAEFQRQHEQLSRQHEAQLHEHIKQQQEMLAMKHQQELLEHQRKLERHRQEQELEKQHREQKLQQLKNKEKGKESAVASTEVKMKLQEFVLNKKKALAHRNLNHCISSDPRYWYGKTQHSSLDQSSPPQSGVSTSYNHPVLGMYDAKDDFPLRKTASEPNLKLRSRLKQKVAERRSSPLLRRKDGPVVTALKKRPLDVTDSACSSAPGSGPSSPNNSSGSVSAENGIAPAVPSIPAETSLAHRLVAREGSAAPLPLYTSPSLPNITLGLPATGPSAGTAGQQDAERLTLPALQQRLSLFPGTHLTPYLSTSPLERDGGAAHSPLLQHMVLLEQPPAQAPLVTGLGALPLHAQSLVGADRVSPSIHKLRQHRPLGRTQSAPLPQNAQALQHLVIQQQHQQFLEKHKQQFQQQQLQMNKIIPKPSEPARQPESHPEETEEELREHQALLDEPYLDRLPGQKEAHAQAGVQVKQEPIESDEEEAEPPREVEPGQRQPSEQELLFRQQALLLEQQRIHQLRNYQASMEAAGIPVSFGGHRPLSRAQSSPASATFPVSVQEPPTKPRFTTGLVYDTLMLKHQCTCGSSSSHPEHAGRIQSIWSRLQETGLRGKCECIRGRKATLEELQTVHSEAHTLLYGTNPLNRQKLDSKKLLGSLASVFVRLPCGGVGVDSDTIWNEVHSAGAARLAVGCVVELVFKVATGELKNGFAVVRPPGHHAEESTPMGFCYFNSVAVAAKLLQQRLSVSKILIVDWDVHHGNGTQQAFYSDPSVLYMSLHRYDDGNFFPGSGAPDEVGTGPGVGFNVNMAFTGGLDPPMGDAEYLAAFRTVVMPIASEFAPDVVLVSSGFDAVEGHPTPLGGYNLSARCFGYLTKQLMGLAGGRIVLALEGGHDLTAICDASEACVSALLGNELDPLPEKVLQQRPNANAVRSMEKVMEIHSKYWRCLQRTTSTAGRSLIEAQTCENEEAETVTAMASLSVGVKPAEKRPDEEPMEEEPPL
Chain of Histone deacetylase 3 (O15379 whole entry): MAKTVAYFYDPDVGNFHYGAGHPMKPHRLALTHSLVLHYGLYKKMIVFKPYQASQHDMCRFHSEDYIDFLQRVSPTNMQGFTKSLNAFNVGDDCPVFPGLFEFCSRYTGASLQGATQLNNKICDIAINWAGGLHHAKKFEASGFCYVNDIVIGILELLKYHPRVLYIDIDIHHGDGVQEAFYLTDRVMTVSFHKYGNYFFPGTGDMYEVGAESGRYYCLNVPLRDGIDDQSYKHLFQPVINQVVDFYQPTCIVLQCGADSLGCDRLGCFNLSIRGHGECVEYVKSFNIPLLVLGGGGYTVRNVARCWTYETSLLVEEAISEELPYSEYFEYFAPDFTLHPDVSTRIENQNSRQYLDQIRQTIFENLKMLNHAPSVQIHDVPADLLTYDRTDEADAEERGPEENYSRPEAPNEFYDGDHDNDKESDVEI
Chain of Histone deacetylase 2 (Q92769 whole entry): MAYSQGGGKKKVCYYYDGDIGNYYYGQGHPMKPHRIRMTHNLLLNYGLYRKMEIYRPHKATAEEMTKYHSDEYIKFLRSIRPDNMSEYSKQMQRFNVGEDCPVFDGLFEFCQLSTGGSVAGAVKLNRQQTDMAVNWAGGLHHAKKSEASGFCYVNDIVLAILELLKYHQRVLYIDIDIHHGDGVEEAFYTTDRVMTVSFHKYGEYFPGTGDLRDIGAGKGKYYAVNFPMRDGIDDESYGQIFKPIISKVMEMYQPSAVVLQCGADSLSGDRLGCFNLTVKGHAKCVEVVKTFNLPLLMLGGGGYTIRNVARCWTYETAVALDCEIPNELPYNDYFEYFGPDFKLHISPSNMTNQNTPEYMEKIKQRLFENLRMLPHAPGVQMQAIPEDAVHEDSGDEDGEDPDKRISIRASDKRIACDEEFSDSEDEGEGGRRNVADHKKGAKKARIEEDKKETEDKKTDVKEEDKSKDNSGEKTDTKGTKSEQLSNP

Structure (SMILES)	IC50 (Histone deacetylase 1) [µM]	IC50 (HCT-116) [µM]	IC50 [1] [µM]	IC50 [2] [µM]	pKa [3]	IC50 (Histone deacetylase 2) [µM]	IC50 (Histone deacetylase 3) [µM]	IC50 (Histone deacetylase 4) [µM]	IC50 [4] [µM]	IC50 (Histone deacetylase 8) [µM]
Cc1[nH]c2ccccc2c1CCN1Cc2ccc(/C=C/C(=O)NO)cc2C1	0.027	0.041	0.232	4.8	–	–	–	–	–	–
Cc1[nH]c2ccccc2c1CCN1CCc2ccc(/C=C/C(=O)NO)cc2CC1	0.076	0.545	> 1	3.2	–	–	–	–	–	–
Cc1[nH]c2ccccc2c1C1CCCN(Cc2ccc(/C=C/C(=O)NO)cc2)C1 (configuration not stated)	0.005	0.0056	0.031	27.6	7.8	–	–	–	–	–
Cc1[nH]c2ccccc2c1C1CCN(Cc2ccc(/C=C/C(=O)NO)cc2)C1 (configuration not stated)	0.0028	0.0032	0.014	13.4	–	–	–	–	–	–
Cc1[nH]c2ccccc2c1CC1CCCCN1Cc1ccc(/C=C/C(=O)NO)cc1 (configuration not stated)	0.024	0.027	0.153	–	–	–	–	–	–	–
Cc1[nH]c2ccccc2c1CCN1CCCC1c1ccc(/C=C/C(=O)NO)cc1 (configuration not stated)	–	0.001	0.0043	19.4	–	–	–	–	–	–
Cc1[nH]c2ccccc2c1CCN1CCc2cc(/C=C/C(=O)NO)ccc2C1	0.041	0.119	0.725	–	–	–	–	–	–	–
CC(C)(C)c1[nH]c2ccccc2c1[C@H]1CCCN(Cc2ccc(/C=C/C(=O)NO)cc2F)C1	–	0.0008	0.0054	–	–	0.031	0.009	0.028	0.118	0.217
O=C(/C=C/c1ccc(CN2CCCC(c3c[nH]c4ccccc34)C2)c(F)c1)NO (configuration not stated)	0.136	0.332	3.52	–	–	–	–	–	–	–
O=C(/C=C/c1ccc(CN2CCCC(c3c(-c4ccccc4)[nH]c4ccccc34)C2)c(F)c1)NO (configuration not stated)	0.016	0.011	0.106	–	7.4	–	–	–	–	–
CC(C)(C)c1[nH]c2ccccc2c1C1CCCN(Cc2ccc(/C=C/C(=O)NO)cc2F)C1 (configuration not stated)	–	0.0038	0.02	–	7.3	–	–	–	–	–
CC(C)(C)c1[nH]c2ccccc2c1[C@@H]1CCCN(Cc2ccc(/C=C/C(=O)NO)cc2F)C1	–	0.143	0.443	–	–	0.048	0.021	0.038	0.11	0.364
CC(C)(C)c1[nH]c2ccccc2c1C1CCCN(Cc2ccc(/C=C/C(=O)NO)cc2Cl)C1 (configuration not stated)	–	0.0052	0.06	9.9	7.4	–	–	–	–	–
Cc1[nH]c2ccccc2c1CCN1CCc2ccc(/C=C/C(=O)NO)cc2C1	0.013	0.042	0.165	2.7	–	–	–	–	–	–
O=C(/C=C/c1ccc(CN2CCCC(c3c[nH]c4ccccc34)C2)cc1)NO (configuration not stated)	0.011	0.025	0.141	–	7.3	–	–	–	–	–
O=C(/C=C/c1ccc(CN2CCCC(c3c(-c4ccccc4)[nH]c4ccccc34)C2)cc1)NO (configuration not stated)	0.011	0.0069	0.031	–	7.7	–	–	–	–	–
CC(C)(C)c1[nH]c2ccccc2c1C1CCCN(Cc2ccc(/C=C/C(=O)NO)cc2)C1 (configuration not stated)	–	0.0009	0.0063	13.5	7.8	–	–	–	–	–
O=C(/C=C/c1ccc(CN(CCO)CCc2c[nH]c3ccccc23)cc1)NO [DACINOSTAT]	–	0.013	0.161	–	–	–	–	–	–	–
